Drawing on ChEMBL document CHEMBL1132592, “Synthesis of novel 2-benzothiopyran and 3-benzothiepin derivatives and their stimulatory effect on bone formation” (J Med Chem, 1999), this text covers ALP activity for 31 compounds.

The target in the assay is T1, Alkaline phosphatase, tissue-nonspecific isozyme (Rattus norvegicus) (UniProt P08289).
T1 sequence (whole entry): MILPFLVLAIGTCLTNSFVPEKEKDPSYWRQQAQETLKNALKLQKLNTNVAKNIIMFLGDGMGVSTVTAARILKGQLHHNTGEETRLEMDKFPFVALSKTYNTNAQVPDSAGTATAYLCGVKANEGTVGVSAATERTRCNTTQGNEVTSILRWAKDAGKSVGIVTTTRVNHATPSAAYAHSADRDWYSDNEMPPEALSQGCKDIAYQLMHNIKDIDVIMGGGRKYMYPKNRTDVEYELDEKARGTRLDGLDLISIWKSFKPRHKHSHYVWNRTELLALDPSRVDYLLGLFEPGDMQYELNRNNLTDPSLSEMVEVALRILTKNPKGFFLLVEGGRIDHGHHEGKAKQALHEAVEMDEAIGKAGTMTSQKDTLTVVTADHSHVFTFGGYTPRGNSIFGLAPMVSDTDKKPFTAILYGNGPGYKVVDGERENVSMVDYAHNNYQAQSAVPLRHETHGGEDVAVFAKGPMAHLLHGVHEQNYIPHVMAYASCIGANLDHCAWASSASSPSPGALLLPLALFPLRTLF
In words: Effect on alkaline phosphatase activity compared to control in culture of rat bone marrow stromal cells, 10E-5 M concentration. Format: tissue-based. An outline of the steps:
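Rat femoral marrow stromal cells subcultured at 4 × 10^4 cells/well in α-MEM with 15% FBS, ascorbate, 10 mM β-glycerophosphate and 10^-7 M dexamethasone. Compound added day 1 to day 10-14, medium refreshed every other day. Lysate ALP (Lowry method) given as fold of control; n = 5–10; Student's t-test.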
Turning to `CCOP(=O)(Cc1ccc(NC(=O)[C@H]2Cc3cc(OC)c(OC)cc3C(=O)[C@H](C)S2)cc1)OCC`, the ALP activity turned out to be 2.3.

As for `CCOP(=O)(Cc1ccc(NC(=O)[C@@H]2SCC(=O)c3cc(CC4CCCCC4)ccc32)cc1)OCC`, the ALP activity was 2.

For the compound `CCOP(=O)(Cc1ccc(NC(=O)[C@H]2Cc3ccc(C)cc3C(=O)[C@H](c3ccccc3)S2)cc1)OCC`, the ALP activity amounted to 1.2.

In turn, `CCOP(=O)(Cc1ccc(NC(=O)[C@H]2Cc3cc4c(cc3C(=O)CS2)OCCO4)cc1)OCC` yielded an ALP activity of 1.2.

`O=C1CS[C@@H](C(=O)Nc2ccc(Cl)cc2)c2cc3c(cc21)CCC3` gave an ALP activity of 1.3.

Take `CCOP(=O)(Cc1ccc(NC(=O)[C@@H]2SCC(=O)c3cc(C4CCCCC4)ccc32)cc1)OCC`: the ALP activity amounted to 2.4.

In turn, `CCOc1ccc(OCC)c(NC(=O)[C@@H]2SCC(=O)c3cc(C4CCCCC4)ccc32)c1` registered an ALP activity of 2.3.

As for `CCOP(=O)(Cc1ccc(NC(=O)[C@H]2Cc3ccccc3C(=O)CS2)cc1)OCC`, the ALP activity was determined as 1.5.

Compound `CCOP(=O)(Cc1ccc(NC(=O)[C@H]2Cc3cc4c(cc3C(=O)[C@H](C(C)C)S2)OCO4)cc1)OCC` showed an ALP activity of 3.3.

With `COc1cc2c(cc1OC)[C@H](C(=O)Nc1ccc(Cl)cc1)SCC2=O`, the ALP activity came to 1.3.

`CCOP(=O)(OCC)c1ccc(NC(=O)[C@H]2Cc3cc(OC)c(OC)cc3C(=O)CS2)cc1` registered an ALP activity of 2.6.

The compound `CCOP(=O)(OCC)c1ccc(NC(=O)[C@H]2Cc3cc(C)c(C)cc3C(=O)CS2)cc1` came in with an ALP activity of 2.2.

In turn, `CCOP(=O)(Cc1ccc(NC(=O)[C@H]2Cc3cc(OC)c(OC)cc3C(=O)[C@H](CC)S2)cc1)OCC` came in with an ALP activity of 1.5.

`COc1cc2c(cc1OC)C(=O)CS[C@@H](C(=O)Nc1ccc(CP3(=O)OCCCCO3)cc1)C2` registered an ALP activity of 2.8.

Turning to `C[C@@H]1S[C@@H](C(=O)Nc2nc(-c3ccccc3)cs2)c2cc3c(cc2C1=O)OCO3`, the ALP activity was determined as 1.3.

`COc1cc2c(cc1OC)C(=O)CS[C@@H](C(=O)Nc1ccc(CP3(=O)OCC(C)CO3)cc1)C2` (stereo partly specified) registered an ALP activity of 2.7.

Take `Cc1cc2c(cc1C)[C@H](C(=O)Nc1cnccn1)SCC2=O`: the ALP activity came out at 1.3.

For `CCOP(=O)(Cc1ccc(NC(=O)[C@H]2Cc3cc4c(cc3C(=O)[C@H](CC)S2)OCO4)cc1)OCC`, the ALP activity stood at 4.6.

In turn, `CCOP(=O)(Cc1cccc(NC(=O)[C@H]2Cc3cc4c(cc3C(=O)[C@H](C)S2)OCO4)c1)OCC` gave an ALP activity of 1.8.

`CCOP(=O)(Cc1ccc(NC(=O)[C@@H]2S[C@@H](C)C(=O)c3cc4c(cc32)OCO4)cc1)OCC` gave an ALP activity of 1.2.

Turning to `CC1COP(=O)(Cc2ccc(NC(=O)[C@H]3Cc4cc5c(cc4C(=O)[C@H](C)S3)OCO5)cc2)OC1` (stereo partly specified), the ALP activity stood at 3.

Regarding `Cc1cc2c(cc1C)[C@H](C(=O)Nc1cccnc1)SCC2=O`, the ALP activity was determined as 1.3.

`CCOP(=O)(Cc1ccc(NC(=O)[C@@H]2SCC(=O)c3cc(C)c(C)cc32)cc1)OCC` displayed an ALP activity of 1.5.

`O=C1CS[C@@H](C(=O)Nc2ccc(Cl)cc2)c2ccc(C3CCCCC3)cc21` came in with an ALP activity of 2.

Take `CC(C)Oc1ccc2c(=O)c(-c3ccccc3)coc2c1`: the ALP activity amounted to 1.6.

The compound `CCOP(=O)(OCC)c1ccc(NC(=O)[C@H]2Cc3cc4c(cc3C(=O)[C@H](C)S2)OCO4)cc1` showed an ALP activity of 1.8.

As for `CCOP(=O)(Cc1ccc(NC(=O)[C@H]2Cc3cc4c(cc3C(=O)CS2)OCO4)cc1)OCC`, the ALP activity worked out at 2.9.

Turning to `CCOP(=O)(Cc1ccc(NC(=O)[C@H]2Cc3ccc(C)cc3C(=O)CS2)cc1)OCC`, the ALP activity is 1.1.

Turning to `CCOP(=O)(Cc1ccc(NC(=O)[C@@H]2SCC(=O)c3cc4c(cc32)OCO4)cc1)OCC`, the ALP activity stood at 1.2.

For the compound `CC(C)OP(=O)(Cc1ccc(NC(=O)[C@H]2Cc3cc4c(cc3C(=O)[C@H](C)S2)OCO4)cc1)OC(C)C`, the ALP activity was 3.9.

As for `CCOP(=O)(Cc1ccc(NC(=O)[C@H]2Cc3ccc(C)cc3C(=O)[C@H](C)S2)cc1)OCC`, the ALP activity turned out to be 1.7.
